Reference: ChEMBL document CHEMBL1126276, “Synthesis and antimalarial properties of 1-imino derivatives of 7-chloro-3-substituted-3,4-dihydro-1,9(2H,10H)-acridinediones and related structures” (J Med Chem, 1992)
Values joined by “and” are separate entries in the source; they are usually repeats but may differ in a detail not shown here. Equal values may be shown once.

What was measured:
Type in all cases: functional
[1] = system: Plasmodium berghei; assay: Antimalarial activity in Plasmodium berghei infected mice (Mus musculus) after subcutaneous 160 mg/kg dose
Outline: (§1)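 Normal drug-sensitive P. berghei strain in mice. Compound dissolved or suspended in sesame or peanut oil, given parenterally as a single subcutaneous dose 72 h postinfection.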

[2] = system: Plasmodium berghei; assay: Antimalarial activity in Plasmodium berghei infected mice (Mus musculus) after subcutaneous 320 mg/kg dose; outline: as §1
[3] = system: Plasmodium berghei; assay: Antimalarial activity in Plasmodium berghei infected mice (Mus musculus) after subcutaneous 640 mg/kg dose; outline: as §1
[4] = system: Plasmodium berghei; assay: Antimalarial activity in Plasmodium berghei infected mice (Mus musculus) after 160 mg/kg subcutaneous dose
Outline: (§2)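 […] in mice infected with a normal drug-sensitive P. berghei strain. Compound dissolved or suspended in sesame or peanut oil, given as a single subcutaneous dose 72 h postinfection.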

[5] = system: Plasmodium berghei; assay: Antimalarial activity in Plasmodium berghei infected mice (Mus musculus) after 20 mg/kg subcutaneous dose; outline: as §2
[6] = system: Plasmodium berghei; assay: Antimalarial activity in Plasmodium berghei infected mice (Mus musculus) after 80 mg/kg subcutaneous dose; outline: as §2
[7] = system: Plasmodium berghei; assay: Antimalarial activity in Plasmodium berghei infected mice (Mus musculus) after 40 mg/kg subcutaneous dose; outline: as §2
[8] = system: Plasmodium berghei; assay: Antimalarial activity Plasmodium berghei infected mice (Mus musculus) after 640 mg/kg subcutaneous dose; outline: as §2

| Compound | No. of cured mice [1] | No. of cured mice [2] | No. of cured mice [3] | Delta mean survival time [4] | Delta mean survival time [5] | Delta mean survival time [6] | Delta mean survival time [7] | Delta mean survival time [8] | Delta mean survival time ([6]; 80 mg/kg) |
| --- | --- | --- | --- | --- | --- | --- | --- | --- | --- |
| O=C1CC(c2ccc(Cl)c(Cl)c2)Cc2c1c(=O)c1cc(Cl)ccc1n2O (centres undefined) | 2 | 5 | 5 | 11 | 3.2 | 10.8 | 5 | – | – |
| CCc1ccc2nc3c(c(O)c2c1)C(=O)CC(c1ccc(C(F)(F)F)cc1)C3 (centres undefined) | – | – | – | 0.4 | – | – | 0 | 0.2 | – |
| CCC1C(=O)c2c(nc3ccc(Cl)cc3c2O)CC1c1ccc(C(F)(F)F)cc1 (centres undefined) | – | – | – | 1.2 | – | – | 0.6 | 1.6 | – |
| O=C1CC(c2ccc(C(F)(F)F)cc2)Cc2nc3cc(Cl)ccc3c(O)c21 (centres undefined) | – | – | – | 0.2 | – | – | -0.4 | 0.4 | – |
| CC1(C)CC(=O)c2c(nc3ccccc3c2O)C1 | 2 | – | 5 | 5.6 | – | – | 3.8 | – | – |
| CSc1ccc(C2CC(=O)c3c(nc4ccc(Cl)cc4c3O)C2)cc1 (centres undefined) | – | – | – | 8.6 | – | – | 4.4 | 12.4 | – |
| O=C1CC(c2ccc(C(F)(F)F)cc2)Cc2nc3ccc(I)cc3c(O)c21 (centres undefined) | – | – | – | 0.4 | – | – | 0.2 | 0.4 | – |
| O=C1CC(c2ccc(C3CCCCC3)cc2)Cc2c1c(=O)c1cc(Cl)ccc1n2O (centres undefined) | – | – | – | 1.3 | – | – | 0.9 | 4.1 | – |
| O=C1CC(c2ccc(Cl)cc2Cl)Cc2nc3cc(Cl)ccc3c(O)c21 (centres undefined) | – | – | – | 0.1 | – | – | -0.1 | 1.3 | – |
| CCN(CC)CCOc1ccc(C2CC(=O)c3c(n([O-])c4ccc(Cl)cc4c3=O)C2)cc1.[Na+] (centres undefined) | – | – | – | 1.5 | – | – | – | 5.3 | – |
| COc1cc(C2C/C(=N\CCCN3CCCC3)c3c(n(O)c4ccc(Cl)cc4c3=O)C2)cc(OC)c1OC (centres undefined) | – | – | – | 0.6 | – | – | 0.2 | 6.4 | – |
| O=C1CC(c2ccc(C(F)(F)F)cc2)Cc2nc3ccc(C(F)(F)F)cc3c(O)c21 (centres undefined) | – | – | – | 0.1 | – | – | 0.1 | -0.1 | – |
| CCN(CC)CCC/N=C1\CC(c2cc(OC)c(OC)c(OC)c2)Cc2c1c(=O)c1cc(Cl)ccc1n2O (centres undefined) | – | – | – | 0.7 | – | – | 0.4 | 6.1 | – |
| CC1(C)CC(=O)c2c(nc3ccc(Cl)cc3c2O)C1 | – | 3 | 4 | – | – | – | – | – | – |
| CCN(CC)CC(C)(C)C/N=C1\CC(c2cc(OC)c(OC)c(OC)c2)Cc2c1c(=O)c1cc(Cl)ccc1n2O (centres undefined) | – | – | – | 0.7 | – | – | 0.5 | 4.7 | – |
| O=C1c2c(nc3ccc(Cl)cc3c2O)CC(c2ccc(Cl)c(Cl)c2)C1c1ccccc1 (centres undefined) | – | – | – | 0.4 | – | – | 0 | 1.4 | – |
| O=C1CC(c2ccccc2C(F)(F)F)Cc2nc3ccc(Cl)cc3c(O)c21 (centres undefined) | – | – | – | 8.5 | – | – | 0.7 | 8.3 | – |
| CN(C)CCC/N=C1\CC(c2ccc(C(F)(F)F)cc2)Cc2nc3c(Br)cc(Br)cc3c(O)c21 (centres undefined) | – | – | – | 0.2 | – | – | 0.2 | 0.4 | – |
| O=C1CC(c2cccc(C(F)(F)F)c2)Cc2c1c(=O)c1cc(Cl)ccc1n2O (centres undefined) | 3 | 5 | 5 | 13.4 | 6 | 12.1 | 8.8 | – | – |
| CCCC/N=C1\CC(c2ccc(C(F)(F)F)cc2)Cc2nc3ccc(Cl)cc3c(O)c21 (centres undefined) | 1 | – | 5 | 10.1 | – | – | 6 | – | – |
| O=c1c2c(n(O)c3ccc(Cl)cc13)CC(c1ccc(Cl)c(Cl)c1)C/C2=N\CCCN1CCCCC1 (centres undefined) | 4 | 5 | 5 | 8.7 | – | 9.2 | 5.9 | – | – |
| O=C1CC(c2ccc(C(F)(F)F)cc2)Cc2nc3c(Cl)cc(Cl)cc3c(O)c21 (centres undefined) | – | – | – | 0.4 | – | – | -0.2 | 0 | – |
| COc1ccc2nc3c(c(O)c2c1)/C(=N/CCCN(C)C)CC(c1ccc(C(F)(F)F)cc1)C3 (centres undefined) | 2 | 5 | 5 | 8.7 | 0.7 | 6.1 | 5.5 | – | – |

| Compound | No. of cured mice [1] | No. of cured mice [2] | No. of cured mice [3] | Delta mean survival time [4] | Delta mean survival time [5] | Delta mean survival time [6] | Delta mean survival time [7] | Delta mean survival time [8] | Delta mean survival time ([6]; 80 mg/kg) |
| --- | --- | --- | --- | --- | --- | --- | --- | --- | --- |
| CN(C)CCC/N=C1\CC(c2ccc(C(F)(F)F)cc2)Cc2nc3c(Cl)cc(Cl)cc3c(O)c21 (centres undefined) | 4 | 5 | 5 | 8 | – | 8.2 | 6.3 | – | – |
| CN1CCN(CCC/N=C2\CC(c3ccc(Cl)c(Cl)c3)Cc3c2c(=O)c2cc(Cl)ccc2n3O)CC1 (centres undefined) | 5 | 5 | 5 | – | – | – | 7.4 | – | – |
| Cn1c2c(c(=O)c3cc(Cl)ccc31)C(=O)CC(c1ccc(Cl)c(Cl)c1)C2 (centres undefined) | – | – | – | 0.6 | – | – | 0 | 0.2 | – |
| O=C1CC(c2ccc(C3CCCCC3)cc2)Cc2nc3ccc(Cl)cc3c(O)c21 (centres undefined) | – | – | – | 0.2 | – | – | 0.2 | 1.6 | – |
| COc1ccc(C2CC(=O)c3c(nc4ccc(Cl)cc4c3O)C2)cc1 (centres undefined) | – | – | – | 0.1 | – | – | -0.1 | -0.1 | – |
| CN(C)CCC/N=C1\CC(c2ccc(C3CCCCC3)cc2)Cc2c1c(=O)c1cc(Cl)ccc1n2O (centres undefined) | 3 | – | 5 | 9.4 | – | – | 5 | – | – |
| CN(C)CCC/N=C1\CC(c2ccc(C(F)(F)F)cc2)Cc2nc3ccc(C(F)(F)F)cc3c(O)c21 (centres undefined) | – | – | 5 | 7.1 | – | – | 3.1 | – | – |
| CCCC/N=C1\CC(c2ccc(Cl)c(Cl)c2)Cc2c1c(=O)c1cc(Cl)ccc1n2O (centres undefined) | 3 | 5 | 5 | – | 2.5 | – | 6.1 | – | 9.9 and 8.3 |
| CN(C)CCCCCCC/N=C1\CC(c2ccc(Cl)c(Cl)c2)Cc2c1c(=O)c1cc(Cl)ccc1n2O (centres undefined) | 5 | 5 | 5 | – | – | 11.3 | 6.5 | – | – |
| CC(C)C1CC(=O)c2c(n(C)c3ccccc3c2=O)C1 (centres undefined) | – | – | – | 0.2 | – | – | -0.2 | 0.5 | – |
| O=C1CC(c2ccc(C(F)(F)F)cc2)Cc2nc3cccc(Cl)c3c(O)c21 (centres undefined) | 5 | – | 5 | – | – | – | 8.7 | – | – |
| O=C1CC(c2ccc(Cl)c(Cl)c2)Cc2c1c(=O)c1c(Cl)c(Cl)ccc1n2O (centres undefined) | – | – | – | 0.1 | – | – | – | 0.3 | – |
| O=C1CC2(CCCCC2)Cc2nc3ccc(Cl)cc3c(O)c21 | – | – | – | 0 | – | – | 0.6 | 0.2 | – |
| CN(C)CCC/N=C1\CC(c2ccccc2Cl)Cc2nc3ccc(Cl)cc3c(O)c21 (centres undefined) | 2 | 5 | 5 | 11.3 | – | 6.3 | 5.6 | – | – |
| CN(C)CCC/N=C1\CC(c2cccc(C(F)(F)F)c2)Cc2c1c(=O)c1cc(Cl)ccc1n2O (centres undefined) | 4 | 5 | 5 | 12.4 | 4.8 | 9.6 | 6.9 | – | – |
| O=C1CC(c2ccc(C(F)(F)F)cc2)Cc2nc3c(Br)cc(Br)cc3c(O)c21 (centres undefined) | – | – | – | 0.2 | – | – | 0.6 | 0 | – |
| O=C1CC(c2ccc(C(F)(F)F)cc2)Cc2nc3ccc(F)cc3c(O)c21 (centres undefined) | – | – | 5 | 8.9 | – | – | 7.1 | – | – |
| O=C1CC(c2ccc(Cl)cc2Cl)Cc2nc3c(Cl)ccc(Cl)c3c(O)c21 (centres undefined) | – | – | – | 0.3 | – | – | 0.1 | -0.1 | – |
| CCCCCCC/N=C1\CC(c2cccc(C(F)(F)F)c2)Cc2c1c(=O)c1cc(Cl)ccc1n2O (centres undefined) | 3 | 5 | 5 | 5 | – | 2.8 | – | – | – |
| O=C1CC(c2ccc(C(F)(F)F)cc2)Cc2nc3ccccc3c(O)c21 (centres undefined) | 4 | 5 | 5 | 10.8 | 2.7 | 8.2 | 4.6 | – | – |
| COc1ccccc1C1CC(=O)c2c(nc3ccc(Cl)cc3c2O)C1 (centres undefined) | 4 | – | 5 | 0.7 | – | – | 8.3 | – | – |
| CN(C)CCC/N=C1\CC(c2ccc(C(F)(F)F)cc2)Cc2nc3cccc(Cl)c3c(O)c21 (centres undefined) | 4 | – | 5 | 24.9 | – | – | 7.7 | – | – |
